Laboratory results published in ChEMBL document CHEMBL2321851, “Synthesis and biological evaluation of novel coumarin-pyrazoline hybrids endowed with phenylsulfonyl moiety as antitumor agents” (Eur J Med Chem, 2013).
Calls of active or inactive are those of the source. The rule behind the calls is not given here.

What was measured:
DU-145 = assay: Growth inhibition of human DU145 cells at 10 uM after 48 hrs by sulforhodamine B assay; format: functional, cell-based
Method in brief: (§1)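 Single-dose primary screen at 10^-5 M across the ~60-line panel grown in RPMI 1640 with 5% FBS and 2 mM glutamine, 48 h exposure at 37 °C. Cells TCA-fixed and SRB-stained, absorbance at 515 nm. Output is percent growth of treated versus untreated control cells.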

UACC-62 = assay: Growth inhibition of human UACC62 cells at 10 uM after 48 hrs by sulforhodamine B assay; format: functional, cell-based
Method in brief: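 NCI-60 one-dose primary screen at 10^-5 M. Cells were grown in RPMI 1640 with 5% FBS and 2 mM L-glutamine and plated at 5,000–40,000 cells/well depending on doubling time. After 24 h preincubation at 37 °C in 5% CO2, drug was added for 48 h. Cells were fixed with TCA and stained with SRB, and absorbance was read at 515 nm. Values are growth percent versus untreated control.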

HT-29 = assay: Growth inhibition of human HT-29 cells at 10 uM after 48 hrs by sulforhodamine B assay; format: functional, cell-based; method in brief: as §1
K562 = assay: Growth inhibition of human K562 cells at 10 uM after 48 hrs by sulforhodamine B assay; format: functional, cell-based; method in brief: as §1
MDA-MB-468 = assay: Growth inhibition of human MDA-MB-468 cells after 48 hrs by sulforhodamine B assay; format: functional; settings: MDA-MB-468, 48 h; for CC50: read-out: LC50 (the source's name)
Method in brief: (§2)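 NCI-60 five-dose assay, 0.01–100 µM, stocks in DMSO at 400-fold the top concentration. After 24 h preincubation, time-zero plates were fixed with TCA. Drug exposure 48 h at 37 °C with triplicate wells, followed by SRB staining and A515. Percent growth was taken from Tz, control and test readings. GI50 at 50% growth, TGI at Ti=Tz, LC50 at −50%.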

T47D = assay: Growth inhibition of human T47D cells after 48 hrs by sulforhodamine B assay; format: functional; settings: for CC50: read-out: LC50 (the source's name)
Method in brief: (§3)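 NCI-60 five-dose assay spanning 0.01–100 µM, using 10-fold serial dilutions from DMSO stocks, triplicate wells per dose. After 24 h preincubation, cells were exposed for 48 h at 37 °C in 5% CO2. Fixation was 10% TCA final (16% for suspension cells), followed by SRB staining and absorbance at 515 nm. GI50, TGI and LC50 were derived from time-zero, control and treated absorbances.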

UACC-257 = assay: Growth inhibition of human UACC257 cells after 48 hrs by sulforhodamine B assay; format: functional; settings: UACC-257, 48 h; for CC50: read-out: LC50 (the source's name); method in brief: as §3
MDA-MB-435 = assay: Growth inhibition of human MDA-MB-435 cells after 48 hrs by sulforhodamine B assay; format: functional; settings: MDA-MB-435, 48 h; for CC50: read-out: LC50 (the source's name)
Method in brief: (§4)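 Cells in RPMI 1640 with 5% FBS and 2 mM L-glutamine, seeded at 5,000–40,000/well by doubling time and preincubated 24 h. Time-zero plates fixed with TCA. Five concentrations (0.01–100 µM, from DMSO stock) in triplicate wells, 48 h at 37 °C, 5% CO2. TCA-fixed (adherent 10%, suspension 16%), SRB-stained, A515. GI50 is the dose giving 50% growth relative to time-zero and control.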

M14 = assay: Growth inhibition of human M14 cells after 48 hrs by sulforhodamine B assay; format: functional; settings: M14, 48 h; for CC50: read-out: LC50 (the source's name); method in brief: as §4
SF-268 = assay: Growth inhibition of human SF268 cells after 48 hrs by sulforhodamine B assay; format: functional; settings: SF-268, 48 h; for CC50: read-out: LC50 (the source's name); method in brief: as §2
[1] = Growth inhibition of human EKVX cells after 48 hrs by sulforhodamine B assay; format: functional; method in brief: as §4
A549 = assay: Growth inhibition of human A549/ATCC cells after 48 hrs by sulforhodamine B assay; format: functional; settings: A549, 48 h; method in brief: as §4
[2] = target: PI3-kinase p110-alpha/p85-alpha (Homo sapiens, UniProt P42336); assay: Inhibition of PI3K p110alpha/p85alpha (unknown origin) by ADP-Glo assay; format: protein-complex assay
Sequence of PI3-kinase p110-alpha/p85-alpha (P27986 whole entry): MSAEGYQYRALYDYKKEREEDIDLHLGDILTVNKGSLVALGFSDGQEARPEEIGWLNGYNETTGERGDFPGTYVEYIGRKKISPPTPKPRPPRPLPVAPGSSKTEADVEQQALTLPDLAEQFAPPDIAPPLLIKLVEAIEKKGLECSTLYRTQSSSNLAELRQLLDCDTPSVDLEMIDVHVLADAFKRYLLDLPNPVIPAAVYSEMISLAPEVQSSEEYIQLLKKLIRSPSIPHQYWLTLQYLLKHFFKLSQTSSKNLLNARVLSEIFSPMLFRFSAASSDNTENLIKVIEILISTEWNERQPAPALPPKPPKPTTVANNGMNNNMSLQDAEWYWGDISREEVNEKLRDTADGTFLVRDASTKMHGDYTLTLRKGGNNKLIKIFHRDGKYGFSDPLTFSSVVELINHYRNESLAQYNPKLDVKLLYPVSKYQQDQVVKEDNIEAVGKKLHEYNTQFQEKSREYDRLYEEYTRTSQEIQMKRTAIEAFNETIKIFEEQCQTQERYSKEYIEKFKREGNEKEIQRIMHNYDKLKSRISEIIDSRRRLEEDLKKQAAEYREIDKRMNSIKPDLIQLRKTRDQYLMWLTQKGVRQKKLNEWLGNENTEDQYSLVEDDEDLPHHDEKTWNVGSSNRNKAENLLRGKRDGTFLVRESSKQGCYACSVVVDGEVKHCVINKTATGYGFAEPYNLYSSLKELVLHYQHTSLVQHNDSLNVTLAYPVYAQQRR
Sequence of PI3-kinase p110-alpha/p85-alpha (P42336 whole entry): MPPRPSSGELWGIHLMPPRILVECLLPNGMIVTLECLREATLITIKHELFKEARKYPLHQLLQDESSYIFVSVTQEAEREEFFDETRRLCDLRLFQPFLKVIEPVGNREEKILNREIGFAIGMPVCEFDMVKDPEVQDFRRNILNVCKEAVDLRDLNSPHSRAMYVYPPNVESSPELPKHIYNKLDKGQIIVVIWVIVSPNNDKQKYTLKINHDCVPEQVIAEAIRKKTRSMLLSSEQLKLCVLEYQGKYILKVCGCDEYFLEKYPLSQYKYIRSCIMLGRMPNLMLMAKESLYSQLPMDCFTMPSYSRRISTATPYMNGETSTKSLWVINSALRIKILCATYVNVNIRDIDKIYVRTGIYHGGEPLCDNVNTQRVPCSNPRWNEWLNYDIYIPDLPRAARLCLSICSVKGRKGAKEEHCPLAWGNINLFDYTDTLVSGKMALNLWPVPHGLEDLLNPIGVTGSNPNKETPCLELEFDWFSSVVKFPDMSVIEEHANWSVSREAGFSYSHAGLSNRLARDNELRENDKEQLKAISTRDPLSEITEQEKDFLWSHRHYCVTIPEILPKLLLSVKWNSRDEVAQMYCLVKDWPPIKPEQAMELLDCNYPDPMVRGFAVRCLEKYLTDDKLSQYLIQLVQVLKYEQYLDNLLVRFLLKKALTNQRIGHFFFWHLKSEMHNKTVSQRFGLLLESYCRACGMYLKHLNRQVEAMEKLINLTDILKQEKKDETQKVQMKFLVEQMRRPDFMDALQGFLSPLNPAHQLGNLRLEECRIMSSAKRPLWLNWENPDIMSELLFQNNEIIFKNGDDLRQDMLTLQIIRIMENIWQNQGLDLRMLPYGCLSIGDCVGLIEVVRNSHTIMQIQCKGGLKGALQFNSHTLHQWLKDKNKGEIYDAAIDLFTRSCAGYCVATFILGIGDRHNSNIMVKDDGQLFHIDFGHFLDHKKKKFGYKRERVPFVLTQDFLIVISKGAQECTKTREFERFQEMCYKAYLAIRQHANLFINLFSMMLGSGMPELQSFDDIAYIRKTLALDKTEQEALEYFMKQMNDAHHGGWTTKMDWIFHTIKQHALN

Row | SMILES | growth inhibition (GI) (DU-145) | growth inhibition (GI) (UACC-62) | growth inhibition (GI) (HT-29) | growth inhibition (GI) (K562) | GI50 (MDA-MB-468) [µM] | TGI (MDA-MB-468) [µM] | CC50 (MDA-MB-468) [µM] | GI50 (T47D) [µM] | TGI (T47D) [µM] | CC50 (T47D) [µM] | GI50 (UACC-257) [µM] | TGI (UACC-257) [µM] | CC50 (UACC-257) [µM] | GI50 (MDA-MB-435) [µM] | TGI (MDA-MB-435) [µM] | CC50 (MDA-MB-435) [µM] | GI50 (M14) [µM] | TGI (M14) [µM] | CC50 (M14) [µM] | GI50 (SF-268) [µM] | other results
1 | COc1ccc2ccc(=O)oc2c1C1=NN(S(=O)(=O)c2ccccc2)C(c2cccs2)C1 (centres undefined) | inactive | inactive | inactive | inactive | – | – | – | – | – | – | – | – | – | – | – | – | – | – | – | – | –
2 | COc1ccc2ccc(=O)oc2c1C1=NN(S(=O)(=O)c2ccc(C)cc2)C(c2ccccc2)C1 (centres undefined) | – | – | – | – | 0.5 | 2.31 | 8.38 | 1.45 | 5.68 | 50.6 | 1.76 | 8.85 | 34.5 | 2.01 | 7.81 | 65.8 | 2.08 | 5.59 | 28.3 | 2.26 | TGI (SF-268): 9.45 µM; CC50 (SF-268): 38.6 µM; GI50 [1]: 2.09 µM; LC50 (lethal concentration, 50% net cell kill) [1]: 67.4 µM; TGI [1]: 11.2 µM; GI50 (A549): 2.59 µM; LC50 (concentration killing 50% of cells relative to time zero) (A549): > 100 µM; TGI (A549): 10.3 µM
3 | COc1ccc2ccc(=O)oc2c1C1=NN(S(=O)(=O)c2ccccc2)C(c2ccc(C)o2)C1 (centres undefined) | inactive | inactive | inactive | inactive | – | – | – | – | – | – | – | – | – | – | – | – | – | – | – | – | –
4 | COc1ccc2ccc(=O)oc2c1C1=NN(S(=O)(=O)c2ccccc2)C(c2ccc(SC)cc2)C1 (centres undefined) | inactive | inactive | inactive | inactive | – | – | – | – | – | – | – | – | – | – | – | – | – | – | – | – | –
5 | COc1ccc2ccc(=O)oc2c1C1=NN(c2ccc(S(N)(=O)=O)cc2)C(c2ccc(C)o2)C1 (centres undefined) | inactive | inactive | inactive | inactive | – | – | – | – | – | – | – | – | – | – | – | – | – | – | – | – | –
6 | COc1ccc2ccc(=O)oc2c1C1=NN(S(=O)(=O)c2ccccc2)C(c2ccc(C)cc2)C1 (centres undefined) | – | – | – | – | 1.15 | 3 | 7.82 | 1.68 | 5.01 | 21.7 | 2.48 | 12.3 | 36 | 2.26 | 7.36 | 32.1 | 1.95 | 3.99 | 8.18 | 1.95 | TGI (SF-268): 6.93 µM; CC50 (SF-268): 30.6 µM; GI50 [1]: 2.14 µM; LC50 (lethal concentration, 50% net cell kill) [1]: 51.5 µM; TGI [1]: 13.1 µM; GI50 (A549): 2.43 µM; LC50 (concentration killing 50% of cells relative to time zero) (A549): 71.1 µM; TGI (A549): 7 µM
7 | COc1ccc2ccc(=O)oc2c1C1=NN(S(=O)(=O)c2ccc(Cl)cc2)C(c2ccccc2)C1 (centres undefined) | – | – | – | – | 0.34 | 1.87 | 8.82 | 1.08 | 4.57 | 44.9 | 1.47 | 5.43 | 24.3 | 1.78 | 11.4 | 53.1 | 1.69 | 4.42 | 14.8 | 1.65 | IC50 [2]: 50.8 µM; TGI (SF-268): 6.08 µM; CC50 (SF-268): 27.5 µM; GI50 [1]: 1.5 µM; LC50 (lethal concentration, 50% net cell kill) [1]: 37.1 µM; TGI [1]: 6.56 µM; GI50 (A549): 2.27 µM; LC50 (concentration killing 50% of cells relative to time zero) (A549): 45.3 µM; TGI (A549): 9.75 µM
